Data set [1] deals with SW480. Briefly: Antiproliferative activity against human SW480 cells incubated for 72 hrs by CCK8 assay. To be noted: SW480, 72 h. Background: Tetrazolium assays rely on reduction of a dye to a coloured formazan, in cell work by metabolically active cells.
The test system of another data set is HCT-116. Briefly: Antiproliferative activity against human HCT116 cells incubated for 72 hrs by CCK8 assay. To be noted: HCT-116, 72 h.
For data set [2], the system named is SW480. The data set can be described thus: Induction of apoptosis in human SW480 cells assessed as early apoptotic cells level at 40 uM incubated for 24 hrs by propidium iode and annexin V-FITC staining based flow cytometry (reference value: 1.76%). The data set is classed as functional. On the technique in general: In flow cytometry, cells or beads pass a laser one at a time.

In data set [3] the test system is SW480. The data set can be described thus: Induction of apoptosis in human SW480 cells assessed as late apoptotic cells level at 40 uM incubated for 24 hrs by propidium iode and annexin V-FITC staining based flow cytometry (reference value: 4.46%). The data set is classed as functional.
For data set [4], the system named is SW480. Briefly: Induction of apoptosis in human SW480 cells assessed as necrotic cells level at 40 uM incubated for 24 hrs by propidium iode and annexin V-FITC staining based flow cytometry (reference value: 2.79%). The data set is classed as functional.
Data set [5] deals with SW480. Briefly: Antitumor activity against human SW480 cells xenografted in BALB/C nude mouse assessed as tumor growth inhibition at 50 mg/kg, ip dosed once daily for 12 consecutive days relative to control. The data set is classed as functional. The settings on record: read-out: TGI. Summed up: (§1)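 SW480 xenografts in nude mice, dosed intraperitoneally once a day for 12 consecutive days and compared with a vehicle group. Tumor growth followed over time and expressed as TGI, with data as mean ± standard deviation and significance by P value. Body weight and adverse effects were monitored throughout the study.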
(In general: A xenograft is tissue or cells of one species grown in another, often human tumour cells in immunodeficient mice.)

The nature of data set [6]: Toxicity in BALB/C nude mouse xenografted with human SW480 cells assessed as induction of body weight loss at 50 mg/kg, ip dosed once daily for 12 consecutive days. It is filed as organism-based. To be noted: in vivo. Summed up: as §1
A short description of data set [7]: Toxicity in BALB/C nude mouse xenografted with human SW480 cells assessed as induction of adverse effects at 50 mg/kg, ip dosed once daily for 12 consecutive days. The data set is classed as organism-based. The settings on record: in vivo. Summed up:
as §1

In data set [8] the test system is Mus musculus. Briefly: In-vivo protac activity at cereblon/PDE6D in BALB/C nude mouse xenografted with human SW480 cells assessed as decrease in PDEdelta level at 50 mg/kg, ip dosed once daily for 12 consecutive days by immunofluorescence assay. The data set is classed as functional, organism-based. Summed up: (§2)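 Tumor tissue from SW480-transplanted nude mice analysed by immunofluorescence for PDEδ, RAS and p-Akt protein expression.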

Data set [9] in a line: Permeability in human Caco2 cells. It is filed as ADME, cell-based. The settings on record: caco-2.
The test system of a further data set is MIA PaCa-2. Briefly: Antiproliferative activity against human MIAPaCa2 cells incubated for 72 hrs by CCK8 assay. It is filed as functional, cell-based.
Data set [10] has as its system SW480. The data set can be described thus: Antiproliferative activity against human SW480 cells incubated for 72 hrs in presence of 30 uM pomalidomide by CCK8 assay. To be noted: SW480, 72 h.
The subject of data set [11] is SW480. The data set can be described thus: Induction of apoptosis in human SW480 cells assessed as early apoptotic cells level at 20 uM incubated for 24 hrs by propidium iode and annexin V-FITC staining based flow cytometry (reference value: 1.76%). The data set is classed as functional.
For data set [12], the system named is SW480. Briefly: Induction of apoptosis in human SW480 cells assessed as late apoptotic cells level at 20 uM incubated for 24 hrs by propidium iode and annexin V-FITC staining based flow cytometry (reference value: 4.46%). It is filed as functional.
Data set [13] has as its system SW480. The data set can be described thus: Induction of apoptosis in human SW480 cells assessed as necrotic cells level at 20 uM incubated for 24 hrs by propidium iode and annexin V-FITC staining based flow cytometry (reference value: 2.79%). It is filed as functional.
Data set [14] deals with Mus musculus. The data set can be described thus: In-vivo protac activity at cereblon/PDE6D in BALB/C nude mouse xenografted with human SW480 cells assessed as decrease in p-Akt level at 50 mg/kg, ip dosed once daily for 12 consecutive days by immunofluorescence assay. The data set is classed as functional, organism-based. The procedure, abridged: as §2
The nature of data set [15]: Half life in Sprague-Dawley rat at 50 mg/kg, ip measured after 0.083 to 24 hrs by LC-MS/MS analysis. It is filed as ADME, organism-based. The settings on record: in vivo. The procedure, abridged: (§3)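 Rats given the compound intraperitoneally at 50 mg/kg, with drug levels measured in plasma over time. The concentration–time profile gave half-life, Cmax and AUC.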
Data set [16] can be described thus: Tmax in Sprague-Dawley rat at 50 mg/kg, ip measured after 0.083 to 24 hrs by LC-MS/MS analysis. The data set is classed as ADME, organism-based. The settings on record: in vivo. Summed up:
as §3

Data set [17] can be described thus: Cmax in Sprague-Dawley rat at 50 mg/kg, ip measured after 0.083 to 24 hrs by LC-MS/MS analysis. The data set is classed as ADME, organism-based. Further details: dose 50 mg/kg, route intraperitoneal. To be noted: in vivo. The procedure, abridged: as §3
Data set [18] can be described thus: AUC (0 to infinity) in Sprague-Dawley rat at 50 mg/kg, ip measured after 0.083 to 24 hrs by LC-MS/MS analysis. It is filed as ADME, organism-based. Details: dose 50 mg/kg, route intraperitoneal, time infinity. The settings on record: in vivo. Summed up:
as §3

A short description of data set [19]: Clearance in Sprague-Dawley rat at 50 mg/kg, ip measured after 0.083 to 24 hrs by LC-MS/MS analysis. The data set is classed as ADME, organism-based. The settings on record: in vivo. Summed up:
as §3

Data on 11 compounds can be found in ChEMBL document CHEMBL4616722, “Discovery of Novel PDEδ Degraders for the Treatment of KRAS Mutant Colorectal Cancer” (J Med Chem, 2020).

Activity calls are given as the source filed them. The rule behind the calls is not given here.

`Cc1ccc(-n2nc3c(=O)n(CCCC(=O)NCC(C)c4ccccc4)nc(C)c3c2C)cc1` (stereo unspecified): the figures for the IC50 in the data set with SW480 [1] and with HCT-116 were 56 µM and 74 µM, respectively. Also, the Activity with SW480 [2] was 2.49%; in the data set on SW480 [3] it was 8.61%; with SW480 [4], 2.44%; in data set [6] it was “Non-Toxic”; in data set [7], “Non-Toxic”. Further, in the data set on SW480 [5], the inhibition in vivo at 50 mg/kg was found to be 24%. The result in the data set on Mus musculus [8] was inactive.

Regarding `Cc1ccc(-n2nc3c(=O)n(CCCC(=O)NCCCCCNc4cccc5c4C(=O)N(C4CCC(=O)NC4=O)C5=O)nc(C)c3c2C)cc1` (stereo unspecified), the IC50 (as a rule, the concentration at which inhibition is half-maximal) stood at 17 µM with SW480 [1] and 32 µM in the data set on HCT-116.

For the compound `Cc1ccc(-n2nc3c(=O)n(CCCC(=O)NCCCCCCCCNc4ccc5c(c4)C(=O)N(C4CCC(=O)NC4=O)C5=O)nc(C)c3c2C)cc1` (stereo unspecified), in the data set on SW480 [1], the midpoint of inhibition, the IC50, lay at 7 µM.

Turning to `Cc1ccc(-n2nc3c(=O)n(CCCC(=O)NCCCOCCOCCOCCCNc4cccc5c4C(=O)N(C4CCC(=O)NC4=O)C5=O)nc(C)c3c2C)cc1` (stereo unspecified), the IC50 in the data set on SW480 [1] was found to be 26 µM; with HCT-116, 23 µM.

With `Cc1ccc(-n2nc3c(=O)n(CCCC(=O)NCCCCNc4cccc5c4C(=O)N(C4CCC(=O)NC4=O)C5=O)nc(C)c3c2C)cc1` (stereo unspecified), the results for the IC50 with SW480 [1] and with HCT-116 were 76 µM and 51 µM, respectively.

For `Cc1ccc(-n2nc3c(=O)n(CCCC(=O)NCCOCCOCCNc4cccc5c4C(=O)N(C4CCC(=O)NC4=O)C5=O)nc(C)c3c2C)cc1` (stereo unspecified), the results for the IC50 in the data set on SW480 [1] and in the data set with HCT-116 were 58 µM and 25 µM, respectively.

In the case of `Cc1ccc(-n2nc3c(=O)n(CCCC(=O)NCCCCCCCCNc4cccc5c4C(=O)N(C4CCC(=O)NC4=O)C5=O)nc(C)c3c2C)cc1` (stereo unspecified), the IC50 in the data set with SW480 [1] was 8 µM; in the data set with HCT-116, 8 µM; with SW480 [10], 71 µM. The permeability entry in data set [9] is “Impermeable”. Further, the outcome with MIA PaCa-2, with Mus musculus [8] and in the data set with Mus musculus [14] was Active. In addition, the Activity with SW480 [2] was found to be 62.58%; in the data set on SW480 [3] it was 2.95%; with SW480 [4] it was 0.37%; in the data set on SW480 [11], 36.25%; in the data set on SW480 [12] it was 2.06%; with SW480 [13], 0.9%. Besides, the Activity result in data set [6] and in data set [7] was “Non-Toxic” throughout. Moreover, in the data set with SW480 [5], the inhibition in vivo at 50 mg/kg came to 43%. For the same compound, the half-life (in general, the time in which the quantity being followed falls by half) in data set [15] is 5.11 h. For the same compound, the Tmax (as a rule, the time from dosing to the highest level) in data set [16] came out at 1.67 h. Besides, the peak level in data set [17] (Cmax) was 564 ng/mL. Besides, the AUC(0-inf) (in general, total exposure, with the tail of the curve extrapolated) in data set [18] was found to be 4710 ng·h/mL. Moreover, the CL/F – broadly, clearance divided by bioavailability, as obtained after extravascular dosing – in [19] was 179 mL/min/kg.

On to `Cc1ccc(-n2nc3c(=O)n(CCCC(=O)NCCCCCCCNc4cccc5c4C(=O)N(C4CCC(=O)NC4=O)C5=O)nc(C)c3c2C)cc1` (stereo unspecified), for which the results for the IC50 in the data set with SW480 [1] and in the data set on HCT-116 were 12 µM and 20 µM, respectively.

Turning to `Cc1ccc(-n2nc3c(=O)n(CCCC(=O)NCCCNc4cccc5c4C(=O)N(C4CCC(=O)NC4=O)C5=O)nc(C)c3c2C)cc1` (stereo unspecified), the IC50 in the data set with SW480 [1] was 81 µM; with HCT-116, 68 µM.

`Cc1ccc(-n2nc3c(=O)n(CCCC(=O)NCCCCCCCCNc4cccc5c4C(=O)N(C4CCC(=O)N(C)C4=O)C5=O)nc(C)c3c2C)cc1` (stereo unspecified) had an IC50 in the data set on SW480 [1] of 70 µM.

As for `Cc1ccc(-n2nc3c(=O)n(CCCC(=O)NCCCCCCNc4cccc5c4C(=O)N(C4CCC(=O)NC4=O)C5=O)nc(C)c3c2C)cc1` (stereo unspecified), the results for the half-inhibitory concentration (IC50) in the data set on SW480 [1] and with HCT-116 were 15 µM and 19 µM, respectively.
